The text below walks through data of ChEMBL document CHEMBL1177791, “Discovery of piperidin-4-yl-aminopyrimidines as HIV-1 reverse transcriptase inhibitors. N-benzyl derivatives with broad potency against resistant mutant viruses” (Bioorg Med Chem Lett, 2010).

Each structure is given as a SMILES string.

The target in experiment [1] is Human immunodeficiency virus type 1 reverse transcriptase (Human immunodeficiency virus 1, UniProt Q72547). In words: Inhibition of wild type HIV1 reverse transcriptase by SPA heteropolymeric assay. In outline:
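Recombinant RT, heteropolymeric assay of RNA-dependent DNA polymerase activity with biotinylated primer oligonucleotide and tritiated dNTP substrate; new DNA quantified by capturing biotinylated primer on streptavidin-coated SPA beads; IC50 reported.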

Experiment [2] has as its target Human immunodeficiency virus type 1 reverse transcriptase (Human immunodeficiency virus 1, UniProt Q72547, K103N/Y181C). Kind of experiment: Inhibition of HIV1 reverse transcriptase K103N/Y181C double mutant by SPA heteropolymeric assay. The essentials: (§1)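 Recombinant mutant RT, heteropolymeric assay of RNA-dependent DNA polymerase activity. Uses a biotinylated primer oligonucleotide and tritiated dNTP substrate. Newly synthesized DNA is captured via the biotinylated primer on streptavidin-coated scintillation proximity beads and counted. Reported as IC50.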

For experiment [3], the target named is Human immunodeficiency virus type 1 reverse transcriptase (Human immunodeficiency virus 1, UniProt Q72547, Y188L). Kind of experiment: Inhibition of HIV1 reverse transcriptase Y188L mutant by SPA heteropolymeric assay. In outline: as §1
Experiment [4] has as its system Human immunodeficiency virus 1. In words: Antiviral activity against HIV1 infected in human MT4 cells assessed as reduction in virus-induced cytopathic effect. Type of experiment: functional, organism-based. As to conditions: Human immunodeficiency virus 1, MT4.
The test system of experiment [5] is Human immunodeficiency virus 1. In words: Antiviral activity against HIV1 expressing reverse transcriptase K103N/Y181C double mutant infected in human MT4 cells assessed as reduction in virus-induced cytopathic effect. Type of experiment: functional, organism-based. The conditions noted are these: Human immunodeficiency virus 1, MT4. In outline: (§2)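 Compound incubated with HIV-1-infected MT4 cells in medium containing 10% fetal bovine serum. Read-out was reduction of viral cytopathic effect on the cells, reported as EC50.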
(Protection from cytopathic effect is a common read-out in antiviral testing.)

The subject of experiment [6] is Human immunodeficiency virus 1. Kind of experiment: Antiviral activity against HIV1 expressing reverse transcriptase Y188L mutant infected in human MT4 cells assessed as reduction in virus-induced cytopathic effect. As to conditions: Human immunodeficiency virus 1, MT4. Type of experiment: functional, organism-based. The essentials:
as §2

Experiment [7] has as its system Human immunodeficiency virus 1. In words: Antiviral activity against wild type HIV1 infected in human MT4 cells assessed as reduction in virus-induced cytopathic effect in presence of 10 % fetal bovine serum. It counts as functional, organism-based. The conditions noted are these: Human immunodeficiency virus 1, MT4.
In experiment [8] the test system is Human immunodeficiency virus 1. Kind of experiment: Antiviral activity against wild type HIV1 infected in human MT4 cells assessed as reduction in virus-induced cytopathic effect in presence of 40 % human serum. Type of experiment: functional, organism-based. The conditions noted are these: Human immunodeficiency virus 1, MT4.
For experiment [9], the system named is Human immunodeficiency virus 1. Kind of experiment: Antiviral activity against HIV1 expressing reverse transcriptase K103N/L100I double mutant infected in human MT4 cells assessed as reduction in virus-induced cytopathic effect. Type of experiment: functional, organism-based. The conditions noted are these: Human immunodeficiency virus 1, MT4. The essentials: as §2

The subject of experiment [10] is Human immunodeficiency virus 1. Kind of experiment: Antiviral activity against HIV1 expressing reverse transcriptase G190A mutant infected in human MT4 cells assessed as reduction in virus-induced cytopathic effect. It counts as functional, organism-based. As to conditions: Human immunodeficiency virus 1, MT4. In outline: as §2
Experiment [11] deals with Human immunodeficiency virus 1. Kind of experiment: Antiviral activity against HIV1 expressing reverse transcriptase V106A mutant infected in human MT4 cells assessed as reduction in virus-induced cytopathic effect. It counts as functional, organism-based. The conditions noted are these: Human immunodeficiency virus 1, MT4. In outline:
as §2

By IC50 is commonly meant the concentration at which inhibition is half-maximal. Take `Cc1cc(C#N)cc(C)c1Oc1ccnc(NC2CCN(Cc3ccc(S(C)(=O)=O)cc3Cl)CC2)n1`: the 50% inhibitory concentration (IC50) in experiment [1] came to 22 nM; in experiment [2], 30 nM; in experiment [3] it was 263 nM; in [4] it was 24.6 nM; in experiment [5], 67.2 nM; in experiment [6], 46.5 nM.
For `Cc1cc(C#N)cc(C)c1Oc1nc(NC2CCN(c3ccccc3)C2)ncc1Br` (centres undefined), the IC50 is 67 nM in [1], above 1000 nM in [2] and 718 nM in experiment [3].
In the same order, the values of `Cc1cc(C#N)cc(C)c1Oc1nc(NC2CCN(Cc3ccccc3C#N)CC2)ncc1Br` are 29 nM, 62 nM and 43 nM.
Taken in the same sequence, the figures for `Cc1cc(C#N)cc(C)c1Oc1nc(NC2CCN(Cc3cccc(C#N)c3)CC2)ncc1Br` were 23 nM, 27 nM and 37 nM.
On to `Cc1cc(C#N)cc(C)c1Oc1ccnc(NC2CCN(Cc3ccccc3)CC2)n1`, for which the 50% inhibitory concentration (IC50) is 87 nM in experiment [1]; 216 nM in [2]; 372 nM in experiment [3]; 3.3 nM in experiment [4]; above 100 nM in experiment [5]; 43.6 nM in experiment [6].
For `Cc1cc(C#N)cc(C)c1Oc1nc(NC2CCN(Cc3ccc(C#N)cc3)CC2)ncc1Br`, the IC50 in experiment [1] amounted to 21 nM; in experiment [2] it was 18 nM; in experiment [3] it was 41 nM.
In the case of `Cc1cc(C#N)cc(C)c1Oc1nc(NC2CCN(Cc3cccc(Cl)c3)CC2)ncc1Br`, the IC50 in [1] worked out at 241 nM; in experiment [2], 229 nM.
For the molecule `Cc1cc(C#N)cc(C)c1Oc1ccnc(NCCC(=O)Nc2ccc(S(N)(=O)=O)cc2Cl)n1`, the IC50 in experiment [1] is 900 nM; in [2], above 1000 nM; in experiment [3] it was above 10000 nM.
Turning to `Cc1cc(C#N)cc(C)c1Oc1nc(NC2CCN(Cc3ccc(S(C)(=O)=O)cc3Cl)CC2)ncc1Br`, the IC50 in experiment [7] is 6.1 nM; in experiment [1], 45 nM; in experiment [2], 28 nM; in experiment [3] it was 216 nM; in experiment [4], 6.1 nM; in [5], 7.3 nM. The IC50 was determined as 2.8 nM in [6]; 48.7 nM in [8]; 5.9 nM in experiment [9]; 1.8 nM in experiment [10]; 2 nM in experiment [11].
With `O=C1Nc2ccc(Cl)cc2[C@@](C#CC2CC2)(C(F)(F)F)O1` [EFAVIRENZ], the half-inhibitory concentration (IC50) in experiment [6] is above 1000 nM; in experiment [9] it was above 500 nM; in [10], 6 nM; in [11], 5.7 nM.
For the molecule `Cc1cc(C#N)cc(C)c1Oc1nc(NC2CCN(Cc3ccc(C(=O)O)cc3Cl)CC2)ncc1Br`, the half-inhibitory concentration (IC50) in [1] was found to be 32 nM; in experiment [2], 28 nM; in experiment [3] it was 86 nM; in experiment [4] it was 3.9 nM; in experiment [5], 74.2 nM.
In the case of `Cc1cc(C#N)cc(C)c1Oc1nc(NC2CCN(Cc3ccc(Cl)cc3)CC2)ncc1Br`, the IC50 in experiment [1] came to 152 nM; in [2], 129 nM; in experiment [3], 793 nM.
As to `Cc1cc(C#N)cc(C)c1Oc1nc(NC2CCN(Cc3ccc(C#N)cc3Cl)CC2)ncc1Br`, the IC50 turned out to be 146 nM in [1]; 159 nM in [2]; 17.6 nM in [4]; 67.4 nM in experiment [5]; 11.6 nM in [6].
Consider `Cc1cc(C#N)cc(C)c1Oc1nc(Nc2ccc(C#N)cc2)nc(N)c1Br` [ETRAVIRINE], for which the IC50 was determined as 3.1 nM in experiment [6], 25.9 nM in [8], 9.5 nM in [9] and 1.1 nM in [10].
For `Cc1cc(C#N)cc(C)c1Oc1ccnc(NC2CCN(Cc3ccc(S(N)(=O)=O)cc3Cl)CC2)n1`, the IC50 in experiment [1] was determined as 84 nM; in experiment [2], 25 nM; in [3], 105 nM; in experiment [4], 4.4 nM; in [5], 21.4 nM; in experiment [6], 1.4 nM.
Consider `Cc1cc(C#N)cc(C)c1Oc1nc(NC2CCN(Cc3ccc(S(C)(=O)=O)cc3)CC2)ncc1Br`, for which the half-maximal inhibitory concentration (IC50) in experiment [1] is 28 nM; in [2], 14 nM; in experiment [3], 28 nM; in [4], 5.2 nM; in [5] it was 35.7 nM; in experiment [6], below 1.2 nM.
`Cc1cc(C#N)cc(C)c1Oc1nc(NC2CCN(Cc3ccc(S(N)(=O)=O)cc3Cl)CC2)ncc1Br`: the IC50 in experiment [7] worked out at 9.9 nM; in [1], 90 nM; in experiment [2], 21 nM; in [3] it was 208 nM; in experiment [4] it was 9.9 nM; in [5] it was 18.9 nM. Also, the half-inhibitory concentration (IC50) stood at 3.2 nM in [6]; 61.5 nM in experiment [8]; 9.1 nM in experiment [9]; 6 nM in experiment [10]; 2.3 nM in experiment [11].
With `Cc1cc(C#N)cc(C)c1Oc1nc(NC2CCN(c3ccccc3)CC2)ncc1Br`, the IC50 in [1] was 192 nM; in [2] it was 112 nM; in experiment [3], 334 nM.
For `Cc1cc(C#N)cc(C)c1Oc1ccnc(NC2CCN(Cc3ccc(S(C)(=O)=O)cc3)CC2)n1`, the IC50 was 34 nM in experiment [1]; 50 nM in experiment [2]; 72 nM in [3]; 20.2 nM in experiment [5]; 16.9 nM in [6].
For the molecule `Cc1cc(C#N)cc(C)c1Oc1nc(NC2CCN(Cc3ccc(C(N)=O)cc3Cl)CC2)ncc1Br`, the IC50 came out at 131 nM in experiment [1]; 69 nM in [2]; 519 nM in [3]; 41.5 nM in experiment [4]; 52.7 nM in [5]; 30.2 nM in [6].
Turning to `Cc1cc(C#N)cc(C)c1Oc1nc(NC2CCN(Cc3ccccc3)CC2)ncc1Br`, the 50% inhibitory concentration (IC50) in experiment [1] is 19 nM; in experiment [2] it was 15 nM; in experiment [3], 70 nM; in experiment [4], 6.5 nM; in experiment [5] it was above 100 nM; in experiment [6] it was 9.1 nM.
